Active and inactive are the calls of the source.
Tests used:
[1] = system: Mus musculus; assay: Neuroprotective activity in 5XFAD mouse assessed as increase in GPX1 protein level at 5 mg/kg/day, po for 4 weeks by Western blot analysis; type: functional, organism-based
Outline: (§1)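 Hippocampal lysates, with protease and phosphatase inhibitors, from 8-month-old male 5XFAD mice after 4 weeks at 5 mg/kg/day in drinking water. 15 μg protein resolved on 8-12% SDS-PAGE and blotted to PVDF. Blocked 1 h, primary antibody overnight at 4°C, HRP secondary, ECL detection. Values expressed as % of Wt control. n = 4 per group.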

[2] = system: Mus musculus; assay: Neuroprotective activity in 5XFAD mouse assessed as increase in vertical activity by measuring number of rearings at 5 mg/kg/day, po for 4 weeks by open field test (reference value: 9.9+/-0.66); type: functional
[3] = system: Mus musculus; assay: Neuroprotective activity in 5XFAD mouse assessed as increase in synaptophysin protein level at 5 mg/kg/day, po for 4 weeks by Western blot analysis; type: functional, organism-based; outline: as §1
[4] = system: Mus musculus; assay: Antialzheimer activity in 5XFAD mouse model assessed as reduction of 5-mC global level in DNA at 5 mg/kg/day, po for 4 weeks; type: functional, organism-based
Outline: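 8-month-old male 5XFAD mice dosed 5 mg/kg/day via drinking water (1,8% hydroxypropyl-β-cyclodextrin vehicle), 4 weeks. Hippocampal DNA assayed for global 5-mC or 5-hmC by antibody-based ELISA-like colorimetric kit, absorbance 450 nm. Quantified against a standard curve of five control DNA dilutions (0.5–10 ng). n = 4 per group.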

[5] = system: Mus musculus; assay: Neuroprotective activity in 5XFAD mouse assessed as restoration of locomotor activity at 5 mg/kg/day, po for 4 weeks by open field test (reference value: 1672.36+/-68.84 cm); type: functional
[6] = system: Mus musculus; assay: Neuroprotective activity in 5XFAD mouse assessed as no change in IBA1 protein level at 5 mg/kg/day, po for 4 weeks by immunostaining analysis; type: functional, organism-based
[7] = system: Mus musculus; assay: Neuroprotective activity in 5XFAD mouse assessed as increase in Hmox1 gene expression level at 5 mg/kg/day, po for 4 weeks by RT-PCR analysis; type: functional, organism-based
Outline: (§2)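 Male 5XFAD mice, 8 months old, given 5 mg/kg/day in drinking water with 1,8% 2-hydroxypropyl-β-cyclodextrin for 4 weeks. Hippocampus collected one day after behavioural testing. Trizol RNA, 2 μg reverse-transcribed, TaqMan qPCR with 18 ng cDNA per reaction. ΔΔCt normalized to housekeeping gene. n = 4-6 (Hmox1: 3-6) per group. One-way ANOVA with Dunnett.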

[8] = system: Mus musculus; assay: Neuroprotective activity in 5XFAD mouse assessed as number of beta-amyloid plaques at 5 mg/kg/day, po for 4 weeks relative to control; type: functional
Outline: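 Male 5XFAD mice, 8 months old, received 5 mg/kg/day in drinking water for 4 weeks. 30 μm brain sections rehydrated in PBS, then stained with 0.3% Thioflavin-S for 20 min at room temperature in the dark.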

[9] = system: Mus musculus; assay: Neuroprotective activity in 5XFAD mouse assessed as increase in postsynaptic density protein 95 level at 5 mg/kg/day, po for 4 weeks by Western blot analysis; type: functional, organism-based; outline: as §1
[10] = system: Mus musculus; assay: Antialzheimer activity in 5XFAD mouse model assessed as increase in 5-hmC global level in DNA at 5 mg/kg/day, po for 4 weeks
[11] = system: Mus musculus; assay: Neuroprotective activity in 5XFAD mouse assessed as Ngf gene expression at 5 mg/kg/day, po for 4 weeks by RT-PCR analysis; type: functional, organism-based; outline: as §2
[12] = system: Mus musculus; assay: Neuroprotective activity in 5XFAD mouse assessed as reduction in GFAP protein level by measuring fluorescence intensity at 5 mg/kg/day, po for 4 weeks by immunostaining analysis; type: functional, organism-based
[13] = system: Mus musculus; assay: Neuroprotective activity in cognitive impairment of 5XFAD mouse model assessed as increase in discrimination index at 5 mg/kg/day, po for 4 weeks by novel object location test; type: functional, organism-based
Outline: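 Object location task in 8-month-old male 5XFAD mice after 4 weeks of 5 mg/kg/day in drinking water. Sessions video-recorded from above. Time sniffing the relocated object (TN) versus the object in the familiar location (TO) was scored. DI = (TN-TO)/(TN+TO).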

[14] = system: Mus musculus; assay: Neuroprotective activity in 5XFAD mouse assessed as increase in grooming at 5 mg/kg/day, po for 4 weeks by open field test (reference value: 1.2+/-0.25); type: functional
[15] = system: Mus musculus; assay: Neuroprotective activity in 5XFAD mouse assessed as Vgf gene expression at 5 mg/kg/day, po for 4 weeks by RT-PCR analysis; type: functional, organism-based; outline: as §2
[16] = system: Mus musculus; assay: Neuroprotective activity in 5XFAD mouse assessed as no change in Mcp1 mRNA expression at 5 mg/kg/day, po for 4 weeks by RT-PCR analysis; type: functional, organism-based; outline: as §2
[17] = system: Mus musculus; assay: Antioxidant activity in 5XFAD mouse hippocampus assessed as decrease in ROS level at 5 mg/kg/day, po for 4 weeks; type: functional, organism-based
Outline: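 Hippocampal homogenates from 8-month-old male 5XFAD mice after 4 weeks of 5 mg/kg/day in drinking water (cyclodextrin vehicle). H2O2 concentration measured with a hydrogen peroxide assay kit as an oxidative stress index. n = 3 per group, mean ± SEM.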

[18] = system: Mus musculus; assay: Neuroprotective activity in 5XFAD mouse assessed as increase in NRF2 protein level at 5 mg/kg/day, po for 4 weeks by Western blot analysis; type: functional, organism-based; outline: as §1
[19] = system: Mus musculus; assay: Neuroprotective activity in 5XFAD mouse model assessed as reduced cognitive deficit in short term memory at 5 mg/kg/day, po for 4 weeks by novel object recognition test; type: functional, organism-based
Outline: (§3)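 8-month-old male 5XFAD mice after 4 weeks of 5 mg/kg/day in drinking water. Two-arm 90° maze, habituated 10 min/day for 3 days. 10 min acquisition with two identical objects, then one object replaced after 2 h (short-term) or 24 h (long-term). DI = (TN−TO)/(TN+TO), exploration ≤2 cm. Objects counterbalanced.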

[20] = system: Mus musculus; assay: Neuroprotective activity in 5XFAD mouse assessed as distance in zone-center at 5 mg/kg/day, po for 4 weeks by open field test (reference value: 87.64+/-8.21 cm); type: functional
[21] = system: Mus musculus; assay: Neuroprotective activity in 5XFAD mouse assessed as reduction in H3K9me2 level at 5 mg/kg/day, po for 4 weeks by Western blot analysis; type: functional, organism-based; outline: as §1
[22] = system: Mus musculus; assay: Neuroprotective activity in 5XFAD mouse model assessed as reduced cognitive deficit in long term memory at 5 mg/kg/day, po for 4 weeks by novel object recognition test; type: functional, organism-based; outline: as §3
[23] = system: Mus musculus; assay: Neuroprotective activity in 5XFAD mouse assessed as increase in SOD1 protein level at 5 mg/kg/day, po for 4 weeks by Western blot analysis; type: functional, organism-based; outline: as §1
[24] = system: Mus musculus; assay: Neuroprotective activity in 5XFAD mouse assessed as defecations at 5 mg/kg/day, po for 4 weeks by open field test (reference value: 0.80+/-0.20 No_Unit); type: functional
[25] = system: Mus musculus; assay: Anti-neuro inflammatory activity in 5XFAD mouse assessed as reduction in TNF-alpha mRNA expression at 5 mg/kg/day, po for 4 weeks by RT-PCR analysis; type: functional, organism-based; outline: as §2
[26] = system: Mus musculus; assay: Neuroprotective activity in 5XFAD mouse assessed as increase in BDNF protein level at 5 mg/kg/day, po for 4 weeks by Western blot analysis; type: functional, organism-based; outline: as §1
[27] = system: Mus musculus; assay: Anti-neuro inflammatory activity in 5XFAD mouse assessed as reduction in Il-6 mRNA expression at 5 mg/kg/day, po for 4 weeks by RT-PCR analysis; type: functional, organism-based; outline: as §2
[28] = system: Mus musculus; assay: Neuroprotective activity in 5XFAD mouse assessed as distance in zone-periphery at 5 mg/kg/day, po for 4 weeks by open field test (reference value: 1450.05+/-133.56 cm); type: functional
[29] = system: Mus musculus; assay: Neuroprotective activity in 5XFAD mouse assessed as urinations at 5 mg/kg/day, po for 4 weeks by open field test (reference value: 0); type: functional
[30] = system: Mus musculus; assay: Anti-neuro inflammatory activity in 5XFAD mouse assessed as Cxcl10 mRNA expression at 5 mg/kg/day, po for 4 weeks by RT-PCR analysis; type: functional, organism-based; outline: as §2

Measured: Activity

COc1cc2c(NC3CCN(C(C)C)CC3)nc(N3CCC(F)(F)CC3)nc2cc1OCCCN1CCCC1
1623.83 cm: [28]
14.29: [2]
0: [29]
92.74 cm: [20]
3.71: [14]
2030.46 cm: [5]
inactive: [6] | [16] | [30]
45%: [8]
0.86: [24]
active: [1] | [3] | [4] | [7] | [9] | [10] | [11] | [12] | [13] | [15] | [17] | [18] | [19] | [21] | [22] | [23] | [25] | [26] | [27]
